Legend:
[1] = Number of mouse death after 10 mg/kg compound intra venous administration; n=3; format: ADME, organism-based; design: dose 10 mg/kg; conditions: in vivo, iv
Outline: (§1)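 Result recorded as the number of deaths over the number of animals tested.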

[2] = Inhibitory concentration against thrombin (FIIa); n=2
[3] = Maximum concentration in monkey plasma after 10 mg/kg oral administration at 120 min; format: ADME, organism-based; design: dose 10 mg/kg, route oral; conditions: cercopithecidae
Plasminogen = Plasminogen (Homo sapiens, UniProt P00747); experiment: Mean inhibitory concentration against plasmin; n=3
Outline: (§2)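 Ki against each protease (factor Xa, thrombin, plasmin, trypsin), obtained from Dixon plots built at two substrate concentrations; mean of n = 3.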

[4] = Mean inhibitory concentration against trypsin; n=3; outline: as §2
[5] = Mean inhibitory concentration against thrombin; n=3; outline: as §2
[6] = Mean inhibitory concentration against coagulation factor X; n=3; outline: as §2
[7] = Number of mouse death after 10 mg/kg compound intravenous administration; n=3; format: ADME, organism-based; design: dose 10 mg/kg, route intravenous; conditions: in vivo; outline: as §1
[8] = Inhibitory concentration against coagulation factor X; n=2
[9] = Number of mouse death after 10 mg/kg compound intravenous administration; NT= not tested; format: ADME, organism-based; design: dose 10 mg/kg, route intravenous; conditions: in vivo; outline: as §1
[10] = target: Coagulation factor X (Homo sapiens) (UniProt P00742); conditions: Plasma, at 10 mg/kg
Chain of Coagulation factor X (Homo sapiens) (P00742 41-179 limits assumed): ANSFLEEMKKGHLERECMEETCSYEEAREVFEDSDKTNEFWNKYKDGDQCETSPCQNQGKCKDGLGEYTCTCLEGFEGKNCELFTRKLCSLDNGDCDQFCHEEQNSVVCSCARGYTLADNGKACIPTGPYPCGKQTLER
Chain of Coagulation factor X (Homo sapiens) (P00742 235-488 limits assumed): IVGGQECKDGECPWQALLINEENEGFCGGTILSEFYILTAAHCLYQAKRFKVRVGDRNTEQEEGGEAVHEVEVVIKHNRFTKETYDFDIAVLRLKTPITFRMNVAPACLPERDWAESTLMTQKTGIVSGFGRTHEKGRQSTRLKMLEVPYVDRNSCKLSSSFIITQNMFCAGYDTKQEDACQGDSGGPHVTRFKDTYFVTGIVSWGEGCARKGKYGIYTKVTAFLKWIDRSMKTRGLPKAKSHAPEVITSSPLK

Chain of Plasminogen (P00747 97-580 limits assumed): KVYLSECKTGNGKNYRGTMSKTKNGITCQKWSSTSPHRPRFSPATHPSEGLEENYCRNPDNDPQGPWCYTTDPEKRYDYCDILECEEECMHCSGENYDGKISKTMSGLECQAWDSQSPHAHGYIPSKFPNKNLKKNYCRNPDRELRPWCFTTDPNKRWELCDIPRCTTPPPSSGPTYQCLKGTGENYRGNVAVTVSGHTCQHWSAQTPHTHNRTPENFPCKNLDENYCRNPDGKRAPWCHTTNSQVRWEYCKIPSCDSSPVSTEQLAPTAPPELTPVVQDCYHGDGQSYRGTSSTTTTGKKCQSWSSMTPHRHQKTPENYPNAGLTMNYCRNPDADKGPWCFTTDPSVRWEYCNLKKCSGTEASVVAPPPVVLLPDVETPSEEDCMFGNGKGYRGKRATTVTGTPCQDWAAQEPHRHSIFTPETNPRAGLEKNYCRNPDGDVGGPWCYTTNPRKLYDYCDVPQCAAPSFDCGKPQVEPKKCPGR
Chain of Plasminogen (P00747 581-810 limits assumed): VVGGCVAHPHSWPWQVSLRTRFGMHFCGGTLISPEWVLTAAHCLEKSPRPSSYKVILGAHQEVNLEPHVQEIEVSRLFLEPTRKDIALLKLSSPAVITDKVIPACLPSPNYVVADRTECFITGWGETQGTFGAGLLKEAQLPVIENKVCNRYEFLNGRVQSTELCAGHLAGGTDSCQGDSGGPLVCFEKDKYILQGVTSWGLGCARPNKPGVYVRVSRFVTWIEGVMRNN

| SMILES | IC50 [2] [µM] | Mortality [7] | IC50 [8] [µM] | further results |
| --- | --- | --- | --- | --- |
| Cl.Cl.N=C(N)N1CCc2ccc(OCC3(C(=O)O)CCN(c4ccncc4)CC3)cc2C1 | > 10 | – | – | Mortality [1]: 0 |
| N=C(N)N1CCc2ccc(OCC3(C(=O)O)CCN(c4ccncc4)CC3)cc2C1.O=S(O)O | – | – | – | Cmax [3]: 391 ng/mL; Ki (Plasminogen): 78.2 µM; Ki [4]: 13.6 µM; Ki [5]: > 100 µM; Ki [6]: 0.019 µM |
| Cl.Cl.N=C(N)N1CCc2ccc(OCC3CCN(c4ccncc4C(=O)O)CC3)cc2C1 | > 10 | 0 | 2 | – |
| Cl.Cl.N=C(N)N1CCc2ccc(OCC3CCN(c4ccnc5ccccc45)CC3)cc2C1 | > 10 | 3 | 0.4 | – |
| CC(=N)N1CCC(Oc2ccc(C(Cc3ccc4cc[n+](C(=N)N)cc4c3)C(=O)O)cc2)C1 (stereo not drawn) | – | – | – | Ki (Plasminogen): 23 µM; Ki [4]: 0.62 µM; Ki [5]: > 100 µM |
| Cl.Cl.N=C(N)N1CCc2ccc(OCC3CCN(c4ccncc4CCC(=O)O)CC3)cc2C1 | > 10 | – | 0.2 | Mortality [1]: 0 |
| Cl.Cl.N=C(N)N1CCc2ccc(OCC3(C(=O)O)CCN(c4ccncn4)CC3)cc2C1 | > 10 | – | 0.1 | Mortality [1]: 0 |
| N=C(N)N1CCc2ccc(OCC3CCN(Cc4ccccn4)CC3)cc2C1 | > 10 | – | 1 | – |
| CCOC(=O)CCc1cnccc1N1CCC(COc2ccc3c(c2)CN(C(=N)N)CC3)CC1.Cl.Cl | > 10 | 3 | 0.2 | – |
| COC(=O)c1cnccc1N1CCC(COc2ccc3c(c2)CN(C(=N)N)CC3)CC1.Cl.Cl | > 10 | 3 | 0.2 | – |
| Cl.Cl.Cl.N=C(N)N1CCc2ccc(OCC3CCN(Cc4ccncc4)CC3)cc2C1 | > 10 | – | 0.8 | Mortality [9]: 3 |
| N=C(N)N1CCc2ccc(OCC3(C(=O)O)CCN(c4ccncc4)CC3)cc2C1 | – | – | – | inhibition [10]: 41% |
| CCOC(=O)C1(COc2ccc3c(c2)CN(C(=N)N)CC3)CCN(c2ccncc2)CC1.Cl.Cl | > 10 | – | 0.08 | Mortality [1]: 3 |
| Cl.Cl.N=C(N)N1CCc2ccc(OCC3CCN(c4ccncc4)CC3)cc2C1 | > 10 | 3 | 0.06 | – |
| CC(=N)N1CCC(COc2ccc3c(c2)CN(C(=N)N)CC3)CC1.Cl.Cl | > 10 | 3 | 0.5 | – |
| N=C(N)N1CCc2ccc(OCC3CCNCC3)cc2C1 | > 10 | – | 3 | – |
| Cc1cc(N2CCC(COc3ccc4c(c3)CN(C(=N)N)CC4)(C(=O)O)CC2)ccn1.Cl.Cl | > 10 | – | 0.2 | Mortality [1]: 0 |
